{"source": "ChEMBL document CHEMBL2390917", "about": "“Synthesis and biological evaluation of 2-(5-methyl-4-phenyl-2-oxopyrrolidin-1-yl)-acetamide stereoisomers as novel positive allosteric modulators of sigma-1 receptor” (Bioorg Med Chem, 2013)", "key": {"[1]": {"target": "Adrenergic receptor alpha-1 (Homo sapiens, UniProt P35348+P25100+P35368)", "experiment": "Binding affinity to human adrenergic alpha1 receptor by radioligand displacement assay"}, "[2]": {"experiment": "Binding affinity to P2Y receptor (unknown origin) by radioligand displacement assay", "parameters": "species or system Homo sapiens"}, "[3]": {"target": "5-hydroxytryptamine receptor 2B (Homo sapiens, UniProt P41595)", "sequence (P41595 whole entry)": "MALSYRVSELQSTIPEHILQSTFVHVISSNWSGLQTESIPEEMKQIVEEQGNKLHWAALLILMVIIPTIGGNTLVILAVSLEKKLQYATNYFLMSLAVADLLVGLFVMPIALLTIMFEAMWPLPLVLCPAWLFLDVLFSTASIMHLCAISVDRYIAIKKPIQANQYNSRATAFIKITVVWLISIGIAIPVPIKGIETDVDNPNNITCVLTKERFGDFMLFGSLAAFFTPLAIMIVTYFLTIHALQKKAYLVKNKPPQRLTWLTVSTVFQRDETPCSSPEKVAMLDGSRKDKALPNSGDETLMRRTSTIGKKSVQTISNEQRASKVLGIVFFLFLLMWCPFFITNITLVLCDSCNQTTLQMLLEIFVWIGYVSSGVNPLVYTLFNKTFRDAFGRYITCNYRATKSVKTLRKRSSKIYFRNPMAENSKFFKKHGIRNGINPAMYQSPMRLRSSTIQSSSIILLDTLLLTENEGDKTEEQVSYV", "experiment": "Binding affinity to human 5-HT2B receptor by radioligand displacement assay"}, "[4]": {"target": "Alpha-2A adrenergic receptor (Homo sapiens, UniProt P08913)", "sequence (P08913 whole entry)": "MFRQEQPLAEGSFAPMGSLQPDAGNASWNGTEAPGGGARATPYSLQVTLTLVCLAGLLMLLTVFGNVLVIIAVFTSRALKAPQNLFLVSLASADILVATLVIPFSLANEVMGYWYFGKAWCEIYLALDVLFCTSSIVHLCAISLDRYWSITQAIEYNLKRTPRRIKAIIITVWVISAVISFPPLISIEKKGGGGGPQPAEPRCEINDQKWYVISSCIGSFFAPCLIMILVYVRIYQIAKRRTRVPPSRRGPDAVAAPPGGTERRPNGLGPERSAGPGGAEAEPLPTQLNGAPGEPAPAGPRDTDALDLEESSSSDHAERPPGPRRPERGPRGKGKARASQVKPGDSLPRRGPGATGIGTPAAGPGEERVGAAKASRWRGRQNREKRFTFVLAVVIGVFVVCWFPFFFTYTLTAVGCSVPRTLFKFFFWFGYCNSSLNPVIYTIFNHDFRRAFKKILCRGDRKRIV", "experiment": "Binding affinity to human adrenergic alpha2 receptor by radioligand displacement assay"}, "[5]": {"target": "Type-2 angiotensin II receptor (Homo sapiens, UniProt P50052)", "sequence (P50052 whole entry)": "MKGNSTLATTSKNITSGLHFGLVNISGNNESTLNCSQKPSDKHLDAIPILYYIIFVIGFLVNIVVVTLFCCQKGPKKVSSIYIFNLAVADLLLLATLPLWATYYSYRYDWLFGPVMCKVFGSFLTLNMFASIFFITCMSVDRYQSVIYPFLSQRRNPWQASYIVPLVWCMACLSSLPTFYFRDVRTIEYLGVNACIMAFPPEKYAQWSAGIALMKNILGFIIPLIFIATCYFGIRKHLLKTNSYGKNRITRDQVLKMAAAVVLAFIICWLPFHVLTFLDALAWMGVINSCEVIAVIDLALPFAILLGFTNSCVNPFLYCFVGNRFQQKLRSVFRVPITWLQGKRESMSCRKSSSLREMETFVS", "experiment": "Binding affinity to human angiotensin AT2 receptor by radioligand displacement assay"}, "[6]": {"target": "Muscarinic acetylcholine receptor M5 (Homo sapiens, UniProt P08912)", "sequence (P08912 whole entry)": "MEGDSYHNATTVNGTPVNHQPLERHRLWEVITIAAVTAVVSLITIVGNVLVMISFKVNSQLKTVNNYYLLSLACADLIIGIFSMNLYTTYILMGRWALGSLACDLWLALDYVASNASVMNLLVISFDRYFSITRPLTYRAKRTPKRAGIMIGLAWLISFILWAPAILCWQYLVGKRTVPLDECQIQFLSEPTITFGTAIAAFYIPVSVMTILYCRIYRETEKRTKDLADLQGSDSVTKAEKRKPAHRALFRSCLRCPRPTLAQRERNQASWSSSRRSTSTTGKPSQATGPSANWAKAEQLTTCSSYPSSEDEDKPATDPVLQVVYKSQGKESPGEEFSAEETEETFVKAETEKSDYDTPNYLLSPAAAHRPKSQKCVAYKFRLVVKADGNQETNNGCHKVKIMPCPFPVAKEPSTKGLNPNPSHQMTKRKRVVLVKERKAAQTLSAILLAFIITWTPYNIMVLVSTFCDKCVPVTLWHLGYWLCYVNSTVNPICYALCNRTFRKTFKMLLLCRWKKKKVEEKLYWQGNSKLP", "experiment": "Binding affinity to human muscarinic M5 receptor by radioligand displacement assay"}, "[7]": {"experiment": "Binding affinity to PCP receptor (unknown origin) by radioligand displacement assay", "parameters": "species or system Homo sapiens"}, "[8]": {"target": "Sigma non-opioid intracellular receptor 1 (Rattus norvegicus) (UniProt Q9R0C9)", "sequence (Q9R0C9 whole entry)": "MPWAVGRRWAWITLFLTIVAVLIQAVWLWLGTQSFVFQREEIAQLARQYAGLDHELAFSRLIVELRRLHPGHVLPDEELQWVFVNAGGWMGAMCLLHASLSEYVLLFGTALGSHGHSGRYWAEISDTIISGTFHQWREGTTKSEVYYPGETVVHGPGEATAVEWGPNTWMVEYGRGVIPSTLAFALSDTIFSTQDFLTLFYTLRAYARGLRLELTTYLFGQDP", "experiment": "Positive allosteric modulation of Wistar rat sigma 1 receptor assessed as increase in electrically-stimulated vas deferens contraction at 10 uM after 10 mins", "procedure,_shortened": "(§1)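 Isolated rat vas deferens, proximal ~15 mm segments, in K-H buffer at 32 °C gassed […], with 1.0 g passive tension and a 60 min adaptation. Field-stimulated at 0.1 Hz, 1 ms, 50 V. Cumulative PRE-084 (1–100 µM) was given, then washout and a 30 min rest. Test compound 10 µM was added for 10 min before cumulative PRE-084. Response is % increase over baseline amplitude; n=6, mean ± SEM, paired t-test.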"}, "[9]": {"target": "Sigma non-opioid intracellular receptor 1 (Rattus norvegicus) (UniProt Q9R0C9)", "experiment": "Positive allosteric modulation of Wistar rat sigma 1 receptor assessed as potentiation of PRE-084 effect on electrically-stimulated vas deferens contraction at 10 uM preincubated for 10 mins followed by PRE-084 addition", "procedure,_shortened": "as §1"}, "[10]": {"experiment": "Binding affinity to L-type calcium channel verapamil binding site (unknown origin) by radioligand displacement assay", "parameters": "species or system Homo sapiens"}, "[11]": {"target": "5-hydroxytryptamine receptor 2C (Homo sapiens, UniProt P28335)", "sequence (P28335 whole entry)": "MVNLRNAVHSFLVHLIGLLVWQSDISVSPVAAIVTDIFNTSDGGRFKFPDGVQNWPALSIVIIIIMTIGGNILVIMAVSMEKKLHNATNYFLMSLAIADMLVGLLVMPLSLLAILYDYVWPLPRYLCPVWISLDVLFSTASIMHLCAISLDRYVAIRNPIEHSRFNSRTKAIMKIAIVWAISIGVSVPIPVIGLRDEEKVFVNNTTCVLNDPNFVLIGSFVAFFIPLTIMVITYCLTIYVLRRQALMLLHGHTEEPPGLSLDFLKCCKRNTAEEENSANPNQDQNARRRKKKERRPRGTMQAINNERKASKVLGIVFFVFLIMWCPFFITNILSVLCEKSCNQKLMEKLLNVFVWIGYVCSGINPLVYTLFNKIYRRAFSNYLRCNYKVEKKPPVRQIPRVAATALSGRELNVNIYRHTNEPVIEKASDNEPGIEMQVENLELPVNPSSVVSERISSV", "experiment": "Binding affinity to human 5-HT2C receptor by radioligand displacement assay"}, "[12]": {"target": "Sigma non-opioid intracellular receptor 1 (Homo sapiens, UniProt Q99720)", "sequence (Q99720 whole entry)": "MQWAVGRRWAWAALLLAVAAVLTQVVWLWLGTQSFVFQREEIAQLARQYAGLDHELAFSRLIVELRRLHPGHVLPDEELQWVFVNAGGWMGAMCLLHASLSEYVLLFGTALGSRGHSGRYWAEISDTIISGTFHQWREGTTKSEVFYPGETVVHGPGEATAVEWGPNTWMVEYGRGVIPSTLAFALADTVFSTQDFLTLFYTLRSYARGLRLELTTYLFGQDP"}, "[13]": {"experiment": "Binding affinity to GABA-gated chloride channel (unknown origin) by radioligand displacement assay", "parameters": "species or system Homo sapiens"}, "[14]": {"experiment": "Binding affinity to sodium channel site 2 (unknown origin) by radioligand displacement assay", "parameters": "species or system Homo sapiens"}, "[15]": {"experiment": "Binding affinity to peripheral-type BZD receptor (unknown origin) by radioligand displacement assay", "parameters": "species or system Homo sapiens"}, "[16]": {"experiment": "Binding affinity to P2X receptor (unknown origin) by radioligand displacement assay", "parameters": "species or system Homo sapiens"}}, "note": "pIC50, pKi: −log10 of the molar value. Where a name gives a salt, the structure may show the parent alone. Active and inactive are the calls of the source. No cut-off for these calls is given here. Residues, ends and D or L forms follow the SMILES beside them."}
{"smiles": "CC(C)NCC(O)COc1ccc(CC(N)=O)cc1", "note": "(stereo not given) [ATENOLOL]", "values": [{"measurement": "IC50", "setting": "[1]", "value": 230, "unit": "nM"}]}
{"smiles": "Nc1ncnc2c1ncn2[C@H]1C[C@H](O)[C@@H](COP(O)(=S)OP(=O)(O)OP(=O)(O)O)O1", "note": "(stereo not given in full)", "values": [{"measurement": "pIC50", "setting": "[2]", "value": 7.60}]}
{"smiles": "COc1cc(CC(C)N)c(OC)cc1I", "note": "(stereo not given)", "values": [{"measurement": "pIC50", "setting": "[3]", "value": 8.49}]}
{"smiles": "Cc1ccc(OCC(O)C(C)NC(C)C)c2c1CCC2", "note": "(stereo not given) [ZENIDOLOL]", "values": [{"measurement": "pIC50", "setting": "[4]", "value": 9.30}]}
{"smiles": "CC(C)[C@H](NC(=O)[C@H](CCCNC(=N)N)NC(=O)[C@@H](N)CC(=O)O)C(=O)N[C@@H](Cc1ccc(O)cc1)C(=O)N[C@H](C(=O)N[C@@H](Cc1cnc[nH]1)C(=O)N1CCC[C@H]1C(=O)N[C@@H](C)C(=O)O)C(C)C", "note": "[ANGIOTENSIN] (H-DRVYVHPA-OH)", "values": [{"measurement": "pIC50", "setting": "[5]", "value": 9.89}]}
{"smiles": "C[N+]1(C)CCC(OC(=O)C(c2ccccc2)c2ccccc2)CC1", "note": "[4-DAMP]", "values": [{"measurement": "pIC50", "setting": "[6]", "value": 9.10}]}
{"smiles": "C[C@]12N[C@H](Cc3ccccc31)c1ccccc12", "note": "[DIZOCILPINE MALEATE]", "values": [{"measurement": "pIC50", "setting": "[7]", "value": 8.22}]}
{"smiles": "C[C@@H]1[C@@H](c2ccccc2)CC(=O)N1CC(N)=O", "values": [{"measurement": "Activity", "setting": "[8]", "value": "inactive"}, {"measurement": "Activity", "setting": "[9]", "value": "Active"}]}
{"smiles": "COc1ccc(CCN(C)CCCC(C#N)(c2cc(OC)c(OC)c(OC)c2)C(C)C)cc1OC", "note": "(stereo not given) [GALLOPAMIL]", "values": [{"measurement": "pIC50", "setting": "[10]", "value": 7.70}]}
{"smiles": "COc1cc(OC)c(C(=O)CCCCN2CCC3(CC2)NC(=O)NC3=O)cc1NS(=O)(=O)c1ccc(C(F)(F)F)cc1", "note": "[RS-102,221]", "values": [{"measurement": "pIC50", "setting": "[11]", "value": 8.26}]}
{"smiles": "COc1cc2c(cc1OC)C(=O)C(CC1CCN(Cc3ccccc3)CC1)C2", "note": "(stereo not given) [DONEPEZIL]", "values": [{"measurement": "pKi", "setting": "[12]", "value": 7.84}]}
{"smiles": "C=C(C)[C@@H]1[C@H]2OC(=O)[C@@H]1[C@]1(O)C[C@H]3O[C@]34C(=O)O[C@H]2[C@]14C", "note": "[PICROTOXININ]", "values": [{"measurement": "pIC50", "setting": "[13]", "value": 6.60}]}
{"smiles": "C[C@@H]1[C@H](c2ccccc2)CC(=O)N1CC(N)=O", "values": [{"measurement": "Activity", "setting": "[8]", "value": "inactive"}, {"measurement": "Activity", "setting": "[9]", "value": "Active"}]}
{"smiles": "COc1ccc(C(=O)O[C@H]2CC[C@@]3(C)[C@@H]4CC[C@H]5[C@]6(O)C[C@H](O)[C@@]7(O)[C@@H](CN8C[C@@H](C)CC[C@H]8[C@@]7(C)O)[C@]6(O)C[C@@]53O[C@]24O)cc1OC", "note": "[VERATRIDINE]", "values": [{"measurement": "pIC50", "setting": "[14]", "value": 5.11}]}
{"smiles": "CCC(C)N(C)C(=O)c1cc2ccccc2c(-c2ccccc2Cl)n1", "note": "(stereo not given) [PK-11195]", "values": [{"measurement": "pIC50", "setting": "[15]", "value": 8.96}]}
{"smiles": "Nc1ncnc2c1ncn2[C@@H]1O[C@H](COP(=O)(O)CP(=O)(O)OP(=O)(O)O)[C@@H](O)[C@H]1O", "note": "[DIPHOSPHOMETHYLPHOSPHONIC ACID ADENOSYL ESTER]", "values": [{"measurement": "pIC50", "setting": "[16]", "value": 8.46}]}
{"smiles": "C[C@H]1[C@H](c2ccccc2)CC(=O)N1CC(N)=O", "values": [{"measurement": "Activity", "setting": "[8]", "value": "inactive"}, {"measurement": "Activity", "setting": "[9]", "value": "Active"}]}
